Screening results as filed in PubChem BioAssay.
FLuc act counter: firefly luciferase counter-screen for stimulation assays; P08659; ATPlite luciferase biochemical, luminescence, 10 min; 0 = ATP-free wells, 1 = DMSO control; activation factor at 10 µM; 200,000 tested, under 10 active;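 active = luciferase activation factor, scaled between plate controls, of at least 2 with compound at 10 µM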
Target sequence (P08659 whole entry, looked up): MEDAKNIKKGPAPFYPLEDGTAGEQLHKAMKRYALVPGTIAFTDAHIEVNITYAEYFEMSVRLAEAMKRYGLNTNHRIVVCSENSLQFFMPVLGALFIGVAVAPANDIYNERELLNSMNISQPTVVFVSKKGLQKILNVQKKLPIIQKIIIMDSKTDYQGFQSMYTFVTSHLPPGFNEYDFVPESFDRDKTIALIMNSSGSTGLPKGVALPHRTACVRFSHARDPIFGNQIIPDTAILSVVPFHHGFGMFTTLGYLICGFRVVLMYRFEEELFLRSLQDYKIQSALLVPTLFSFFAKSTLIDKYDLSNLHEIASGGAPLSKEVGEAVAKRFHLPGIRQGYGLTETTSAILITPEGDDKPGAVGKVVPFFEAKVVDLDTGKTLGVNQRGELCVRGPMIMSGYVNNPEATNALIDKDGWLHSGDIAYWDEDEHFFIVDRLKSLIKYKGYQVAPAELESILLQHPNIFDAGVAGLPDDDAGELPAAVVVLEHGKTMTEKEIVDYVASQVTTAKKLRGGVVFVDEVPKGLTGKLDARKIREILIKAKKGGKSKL
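test system = cell-free luciferase reagent | medium = PBS as buffer for the ATP substrate | dosing = test compounds dosed from 2 mM stocks in 100% DMSO | incubation = 10 min at ambient temperature | detection = luminescence measurement of luciferase light output | benchmarks = low control with PBS replacing ATP, high control enzyme plus ATP without compound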
PPC-1+TRAIL kill: PPC-1 cancer cell killing with TRAIL present. PPC-1 cells + TRAIL, ATPLite viability luminescence. cell killing (% activity), % at 4 µM or 5 µM. actives 0.41% (n = 220,000). AID 1443;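 active = cell killing above 50% in the first pass at 4 µM, then a duplicate retest at 5 µM averaging 50% or more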;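 also: plate controls were cells with TRAIL plus DMSO for no effect and medium-only wells lacking cells for full effect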
TRAIL sens C8: caspase-8 TRAIL sensitization; inhibition (viability loss, TRAIL sensitization), % at 10 µM; actives 1% (n = 360,000); NB7+C8 cells + TRAIL, ATPlite viability luminescence;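 active = compounds causing at least 50% loss of cell viability in the single-dose screen, relative to plate controls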
FLuc inh counter: inhibits firefly luciferase, flagging false hits in luciferase inhibition screens; inhibition, % at 10 µM; ATPLite firefly luciferase biochemical luminescence, 10 min; actives 1.5% (n = 200,000);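 active = inhibition above about 50% when tested at 10 µM, limit read from the data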
HSP90 refold inh: inhibitors of HSP90 luciferase refolding in rabbit reticulocyte lysate | inhibition, % at 5.6 µM | luciferase refolding luminescence, 3 h | actives 0.91% (n = 290,000);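 active = inhibition above the screen-wide mean plus 3 SD, computed separately per campaign, cut at about 16% in these data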;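 also: 0% = DMSO wells and 100% = 60 µM geldanamycin wells; inhibitors lower the luminescence because luciferase stays unfolded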
HSP90 inh confirm: confirmation of HSP90 inhibitors. inhibition, % at 5.9 µM. rabbit reticulocyte lysate, luciferase refolding luminescence, 3 h. actives 64% (n = 2,300). shares compounds with HSP90 refold inh; in the data active = inhibition above about 18%;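 also: 0% = vehicle wells and 100% = reference inhibitor wells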
luciferase ctr: firefly luciferase inhibition, HSP90 counter-screen. actives 48% (n = 2,300). purified native firefly luciferase, luminescence. AID 1847. inhibition, % at 5.9 µM. shares compounds with HSP90 refold inh;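 active = inhibition above the mean inhibition of all tested sample wells plus 3 SD, cut at about 10% in these data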;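 also: 0% = DMSO with luciferase and 100% = wells lacking luciferase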
The depositor's hits bear a star; . = no result given. An excerpt weighted towards active compounds, which were near 2% of everything screened.

SMILES | FLuc act counter | PPC-1+TRAIL kill | TRAIL sens C8 | FLuc inh counter | HSP90 refold inh | HSP90 inh confirm | luciferase ctr
CC1(C)C(C=C(Cl)Cl)C1C(=O)N(Cc1cccc(Cl)c1)C1CCS(=O)(=O)C1 (stereo unspecified) | 1.1 | 13.7 | -2.5 | -5.5 | 16.9* | 1.1 | -10.3
Cc1cc2ccccc2c(=O)n1CC(=O)NCC(=O)N(C)C1CCCCC1 | 1 | -0.7 | -7.6 | -3.3 | 28.0* | -6.7 | -9.9
CCN1/C(=C\c2ccc3cc(C)ccc3[n+]2CC)Sc2cc(C)c(C)cc21 | 1 | 39.0 | 20.8 | -0.6 | 3.2 | . | .
CC(=O)Nc1nc(C)c(-c2csc(Nc3ccc(O)cc3)n2)s1 | 1 | 11.4 | 25.5 | -1.9 | 3.1 | . | .
O=C(Nc1ccc2[nH]ncc2c1)c1ccc(F)cc1 | . | . | 37.6 | . | 10.9 | . | .
COc1ccc(Cn2ccnc2SCC(=O)Nc2ccc(F)cc2F)cc1 | . | . | -11.6 | . | . | . | .
O=C(CSc1ncnc2nc[nH]c12)c1ccccc1 | 1 | 5.0 | 24.4 | 3.8 | -2.5 | . | .
COc1cc(F)ccc1-c1csc(C(NC(C)=O)c2ccccc2)n1 (stereo unspecified) | . | . | 13.5 | . | . | . | .
COc1ccc(N(/N=C2\Sc3ccccc3C2=O)C(C)=O)cc1 | 1 | 4.7 | 6.8 | 4.2 | 19.6* | 73.1* | -18.9
O=C(Nc1ccc(Br)cc1)c1ccc2ncsc2c1 | . | . | 0.9 | . | 43.2* | 44.6* | 28.4*
CSC[C@H]1CN(c2ccccc2)C(=O)[C@@H]1CC(=O)Nc1ccccc1 | . | . | 5.0 | . | . | . | .
O=C(NCc1ccccc1Cl)c1ccc(CSc2nc3ccncc3[nH]2)cc1 | . | -5.8 | 0.8 | . | -2.4 | . | .
Cc1cc(/C=N/Nc2ccc([N+](=O)[O-])cn2)c(C)n1-c1ccc(C(=O)O)cc1 | 1 | 17.7 | 3.5 | -4.8 | 0.0 | . | .
N/C(=N\OC(=O)c1cccc([N+](=O)[O-])c1)c1cccnc1 | 0.8 | 24.1 | 3.8 | 22.0 | -1.8 | . | .
Cc1ccc(NC(=O)C2CCN(c3ncnc4c3nc3n4CCCCC3)CC2)nc1 | . | . | 0.0 | . | 34.1* | -10.1 | -22.4
COc1ccccc1C(NC(C)=O)c1cc(Cl)c2cccnc2c1O (stereo unspecified) | . | . | 2.2 | . | 23.7* | 14.4 | -11.4
Cc1nc(-c2ccc([N+](=O)[O-])cc2)sc1C(=O)O | 1 | -2.1 | -7.3 | 1.3 | 18.0* | 17.9* | -17.9
O=C(O)c1ccc(N/N=C/c2cc3ccccc3nc2Cl)cc1 | . | 13.6 | 15.2 | . | 27.7* | 5.9 | -13.8
CCOc1cccc(C(=O)Nc2ccc3ccccc3c2)c1 | . | . | 48.4 | . | 19.2* | 47.0* | 37.3*
CN(CC(=O)NCc1ccncc1)S(=O)(=O)c1cc(Cl)ccc1Cl | . | . | -36.4 | . | 53.3* | -0.7 | -7.5
CC(C)S(=O)(=O)C1=NSC2=NC(=O)/C(=C\c3ccc(-c4cccc(C(=O)O)c4)o3)C(=N)N21 | 0.9 | 31.1 | -1.5 | 6.3 | 26.6* | -0.9 | -10.5
COCCNc1c(-c2cc3ccc(C)c(C)c3[nH]c2=O)nc2ccccn12 | 0.3 | 13.9 | 61.1* | 69.7* | 21.2* | -6.5 | -14.9
CC(Oc1ccccc1)C(=O)Nc1ccc(S(=O)(=O)Nc2nccs2)cc1 (stereo unspecified) | . | . | -6.6 | . | 40.5* | -11.4 | -7.3
Cc1ccc(C)c(Cn2nnc3c(=O)[nH]c(C4CCN(S(=O)(=O)c5ccc(S(=O)(=O)NC6CC6)cc5)CC4)nc32)c1 | . | . | 7.6 | . | 11.7 | . | .
CC1(c2nc3ccccc3[nH]2)CCC(=O)N1C1CC1 (stereo unspecified) | . | . | -20.7 | . | . | . | .
SMILES | FLuc act counter | PPC-1+TRAIL kill | TRAIL sens C8 | FLuc inh counter | HSP90 refold inh | HSP90 inh confirm | luciferase ctr
O=C1/C(=C/Nc2ccc3c(c2)OCO3)CCc2ccccc21 | 0.1 | 27.1 | 85.8* | 94.5* | 38.4* | 86.1* | 72.0*
Cc1cc(NC(=O)CSc2cn(CCNC(=O)c3ccccc3)c3ccccc23)no1 | 1 | 26.0 | -5.2 | 0.9 | 7.1 | . | .
COc1cccc(Nc2nc(-c3sc(N)nc3C)cs2)c1 | 1 | -7.2 | -0.6 | 4.3 | 17.1* | -4.6 | -28.8
CCc1nnc(N/N=C/c2ccc(N3CCC(C)CC3)c([N+](=O)[O-])c2)n1N | 1 | 21.9 | -5.5 | -3.7 | 21.1* | -2.4 | -1.3
COc1ccccc1N1CCN(C(=O)CN(C)S(=O)(=O)c2ccc(C)cc2)CC1 | . | . | -11.4 | . | . | . | .
CN(C#N)c1nc(Cl)nc(Nc2cccc(Cl)c2)n1 | 1 | 17.2 | -1.3 | -3.1 | 1.9 | . | .
CCCCn1c(N)c(N(Cc2ccccc2)C(=O)COc2ccccc2F)c(=O)[nH]c1=O | . | . | -16.2 | . | . | . | .
O=C(Nc1cccc(O)c1)c1noc2c1CCc1ccccc1-2 | 0.1 | 6.6 | 71.3* | 87.2* | 40.2* | 60.7* | 53.7*
CC(=O)/C=C(\C)Nc1ccccc1O | . | 11.2 | 15.2 | . | 17.7* | 25.9* | -8.3
COc1ccccc1Nc1nc(-c2sc(N)nc2C)cs1 | . | . | -22.6 | . | 31.0* | 1.5 | -16.3
N/C(=N\OC(=O)CCC1CCCC1)c1ccc([N+](=O)[O-])cc1 | 1 | 21.4 | -6.2 | -3.1 | -2.6 | . | .
Cc1ccc2c(COC(=O)c3ccc(NC(=O)CC#N)cc3)cc(=O)oc2c1C | . | . | -9.4 | . | 19.5* | 21.8* | -5.8
COc1ccccc1/C=N/N1C(=O)C2C3C=CC(CC3)C2C1=O (stereo unspecified) | 0.9 | 8.2 | -1.5 | 13.6 | 4.0 | . | .
CSc1nc(Cl)cc(N2CCOCC2)n1 | 1 | 14.9 | 2.7 | 1.9 | 4.5 | . | .
COCC(C)n1c(C)cc(C(=O)COC(=O)/C=C/c2cccc(F)c2)c1C (stereo unspecified) | 1 | -6.6 | -14.7 | -4.2 | 2.7 | . | .
COc1ccc(C2Cc3ccccc3C(=O)O2)cc1 (stereo unspecified) | 1 | 13.0 | 4.4 | -3.8 | -2.6 | . | .
Cc1nc(NC(=O)c2ccccc2)sc1-c1csc(Nc2cccc(F)c2)n1 | 1 | 13.8 | . | -2.2 | 36.6* | 27.8* | -18.6
COc1ccccc1N1CCN(C(=S)Nc2cccc(C)c2)CC1 | 1.1 | . | 10.3 | -5.0 | 27.1* | 29.5* | 1.2
COc1cc(/C=C2\SC(=O)N(CCNC(=O)c3sc4cc(F)ccc4c3Cl)C2=O)cc(OC)c1OC | 1.1 | 24.5 | 1.1 | -6.2 | -4.2 | . | .
Nc1nc(-c2ccc(NC(=O)c3ccco3)cc2)cs1 | . | . | 73.5* | . | 28.4* | 50.6* | 46.0*
Cc1ccc(N=Nc2ccc3ccccc3c2O)cc1 | . | . | 74.7* | . | 58.7* | 76.8* | 72.6*
c1csc(-c2nc3ccccc3[nH]2)c1 | 0.8 | 26.0 | -1.3 | 24.0 | -4.0 | . | .
CCN1CCN(Cc2ccc(NC(=O)c3cc(NC(=O)c4ccno4)cc(OC)c3)cc2C(F)(F)F)CC1 | . | 8.9 | 10.8 | . | . | . | .
O=C(NC(c1ccc(Cl)cc1)c1ccsc1)C1CCN(Cc2ccc(Oc3ccccc3)cc2)CC1 (stereo unspecified) | . | . | 32.4 | . | . | . | .
CCCOc1ccc(C(=O)Nc2cc(S(=O)(=O)N3CCOCC3)ccc2N2CCN(CC)CC2)cc1OC | . | . | -11.1 | . | . | . | .
Cc1ccc(C(=O)Nc2cccc(C(F)(F)F)c2)cc1NC(=O)c1c[nH]c2cc(C(F)(F)F)ccc2c1=O | . | . | 1.0 | . | . | . | .
O=C(CCN1C(=O)C2CC=CCC2C1=O)Nc1ccc(S(=O)(=O)N2CCCCC2)cc1 (stereo unspecified) | . | . | -6.0 | . | . | . | .
